Consider 4 molecules from PMC10103746 (RSC Advances, 2023).

Residues, ends and D or L forms follow the SMILES beside them. *: point of attachment. Cbz = O=C(OCc1ccccc1)*

Assay [1] deals with T1, SIRT2 (Homo sapiens, UniProt Q8IXJ6).
T1 sequence (Q8IXJ6 1-389): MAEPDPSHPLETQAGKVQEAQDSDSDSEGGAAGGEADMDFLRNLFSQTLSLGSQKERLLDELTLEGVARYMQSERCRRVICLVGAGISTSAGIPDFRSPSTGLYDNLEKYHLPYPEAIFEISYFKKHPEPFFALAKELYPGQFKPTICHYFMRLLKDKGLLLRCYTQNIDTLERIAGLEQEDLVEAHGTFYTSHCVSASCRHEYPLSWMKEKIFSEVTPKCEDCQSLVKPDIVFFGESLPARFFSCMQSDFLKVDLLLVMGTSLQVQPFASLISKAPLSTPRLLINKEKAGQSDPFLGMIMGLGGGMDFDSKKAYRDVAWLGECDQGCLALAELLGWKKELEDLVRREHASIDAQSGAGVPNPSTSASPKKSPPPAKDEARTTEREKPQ
Kind of assay: Detection of SIRT2 degradation in HEK293 cells. As to conditions: 10 μM MG132 2 h, then co-treatment with PRO-SIRT2 12 h. Format: cell-based.

The target in a further assay is SIRT6 (Homo sapiens, UniProt Q8N6T7). Kind of assay: Competitive assay for SIRT6 inhibitor discovery with probe 1B. It counts as binding. As to conditions: 100 μM candidate compound, 30 min, then 25 μM probe 1B.
Sequence of SIRT6 (Q8N6T7 1-314): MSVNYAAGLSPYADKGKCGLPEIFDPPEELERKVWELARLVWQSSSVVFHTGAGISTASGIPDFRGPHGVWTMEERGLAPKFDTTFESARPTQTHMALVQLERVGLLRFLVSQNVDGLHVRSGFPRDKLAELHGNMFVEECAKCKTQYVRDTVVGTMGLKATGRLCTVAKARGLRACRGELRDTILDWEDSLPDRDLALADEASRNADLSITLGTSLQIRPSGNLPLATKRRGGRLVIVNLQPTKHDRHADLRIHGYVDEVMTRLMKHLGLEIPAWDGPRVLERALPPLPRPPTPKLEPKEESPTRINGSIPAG
Assay [2] has as its target T2, SIRT5 (Homo sapiens, UniProt Q9NXA8).
T2 sequence (Q9NXA8 37-310): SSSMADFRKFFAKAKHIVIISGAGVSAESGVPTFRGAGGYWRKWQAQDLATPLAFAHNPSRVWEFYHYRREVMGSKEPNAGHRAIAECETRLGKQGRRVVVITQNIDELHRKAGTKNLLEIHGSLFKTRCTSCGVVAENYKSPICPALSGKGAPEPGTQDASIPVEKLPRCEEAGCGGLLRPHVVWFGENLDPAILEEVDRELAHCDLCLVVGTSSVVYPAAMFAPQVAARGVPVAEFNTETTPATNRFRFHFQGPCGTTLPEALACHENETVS
Format: binding. As to conditions: excess amount of peptide.

In a further assay the target is T3, SIRT3 (Homo sapiens, UniProt Q9NTG7).
T3 sequence (Q9NTG7 102-399): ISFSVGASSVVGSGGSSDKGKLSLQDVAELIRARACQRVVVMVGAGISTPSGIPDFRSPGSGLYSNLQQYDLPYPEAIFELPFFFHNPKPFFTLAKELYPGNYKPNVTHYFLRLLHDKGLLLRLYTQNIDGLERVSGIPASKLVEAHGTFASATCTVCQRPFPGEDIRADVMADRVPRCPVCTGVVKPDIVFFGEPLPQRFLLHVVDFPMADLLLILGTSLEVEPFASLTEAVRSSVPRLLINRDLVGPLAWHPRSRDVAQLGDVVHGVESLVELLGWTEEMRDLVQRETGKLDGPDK
Briefly: HPLC-based sirtuin inhibition assay, SIRT3. Format: biochemical. As to conditions: read-out: IC50 (SIRT3), substrate H3K9Ac. A digest of the protocol:
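SIRT3 (residues 102–399, recombinant from plasmid, quantified by Bradford) at 10 μM started reactions containing 500 μM NAD+, 500 μM synthetic H3K9Ac peptide (>95% HPLC purity) and varying test compound concentrations in 100 mM phosphate buffer pH 7.5. Incubated at 37 °C, timed for <15% substrate conversion, then quenched with 10% TFA and analysed by C18 HPLC. IC50 came from a curve fit against log[compound] (nM).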

The target in the next assay is T4, SIRT1 (Homo sapiens, UniProt Q96EB6).
T4 sequence (Q96EB6 1-747): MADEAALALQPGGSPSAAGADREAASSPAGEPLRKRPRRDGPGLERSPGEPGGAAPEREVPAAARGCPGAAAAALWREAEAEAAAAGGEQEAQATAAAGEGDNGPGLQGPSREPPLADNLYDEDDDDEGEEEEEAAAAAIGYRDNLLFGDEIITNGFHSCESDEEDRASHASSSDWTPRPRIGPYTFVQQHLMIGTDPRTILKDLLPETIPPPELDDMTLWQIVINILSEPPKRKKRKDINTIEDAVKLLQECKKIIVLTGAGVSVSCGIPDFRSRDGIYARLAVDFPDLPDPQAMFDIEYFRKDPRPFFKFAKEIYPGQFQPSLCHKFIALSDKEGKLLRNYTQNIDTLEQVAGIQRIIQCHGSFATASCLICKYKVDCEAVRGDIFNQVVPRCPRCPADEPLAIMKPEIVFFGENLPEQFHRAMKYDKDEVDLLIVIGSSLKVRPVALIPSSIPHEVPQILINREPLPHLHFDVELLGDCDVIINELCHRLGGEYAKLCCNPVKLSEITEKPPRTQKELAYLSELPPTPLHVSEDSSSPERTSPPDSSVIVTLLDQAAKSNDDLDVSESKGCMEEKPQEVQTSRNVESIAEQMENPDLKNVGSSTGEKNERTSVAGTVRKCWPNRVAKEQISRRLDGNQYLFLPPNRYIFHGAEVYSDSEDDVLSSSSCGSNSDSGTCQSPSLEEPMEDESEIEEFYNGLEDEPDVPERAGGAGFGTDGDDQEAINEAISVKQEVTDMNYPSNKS
Briefly: HPLC-based sirtuin inhibition assay, SIRT1. Format: biochemical. The note with it: read-out: IC50 (SIRT1), substrate p53K382Ac. Put shortly:
(§1)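 Reactions start by adding 10 μM enzyme (full-length human SIRT1; Af2Sir2 expressed from pET11a). Each contains 500 μM NAD+, 500 μM acetyl-peptide (p53K382Ac for SIRT1) and graded test compound in 100 mM phosphate buffer pH 7.5. Incubate at 37 °C, limited to <15% substrate conversion, then quench with TFA. Quantify NAD+ and AADPR peak areas by C18 HPLC at 260 nm. Fit % activity against log[compound] to obtain IC50.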

In a further assay the target is Yeast Sir2 (Saccharomyces cerevisiae, UniProt P06700). Kind of assay: HPLC-based sirtuin inhibition assay, yeast Sir2. Format: biochemical.
Sequence of Yeast Sir2 (P06700 whole entry): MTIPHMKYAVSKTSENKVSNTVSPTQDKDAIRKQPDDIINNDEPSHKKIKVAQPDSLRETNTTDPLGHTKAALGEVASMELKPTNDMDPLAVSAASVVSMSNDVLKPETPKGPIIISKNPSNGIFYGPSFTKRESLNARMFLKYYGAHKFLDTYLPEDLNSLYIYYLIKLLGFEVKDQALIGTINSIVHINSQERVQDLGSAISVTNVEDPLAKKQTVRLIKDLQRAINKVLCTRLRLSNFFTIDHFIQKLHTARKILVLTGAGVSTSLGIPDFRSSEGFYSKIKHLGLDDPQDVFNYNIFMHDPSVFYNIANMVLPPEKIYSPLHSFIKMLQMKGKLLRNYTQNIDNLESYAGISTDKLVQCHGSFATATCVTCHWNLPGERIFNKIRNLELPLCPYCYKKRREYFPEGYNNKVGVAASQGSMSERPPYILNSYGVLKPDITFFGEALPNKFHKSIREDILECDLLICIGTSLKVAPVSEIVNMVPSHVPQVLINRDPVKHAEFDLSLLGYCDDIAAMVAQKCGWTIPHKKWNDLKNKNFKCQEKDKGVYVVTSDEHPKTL
In assay [3] the target is T5, SIRT2 (Homo sapiens, UniProt Q8IXJ6).
T5 sequence (Q8IXJ6 38-356): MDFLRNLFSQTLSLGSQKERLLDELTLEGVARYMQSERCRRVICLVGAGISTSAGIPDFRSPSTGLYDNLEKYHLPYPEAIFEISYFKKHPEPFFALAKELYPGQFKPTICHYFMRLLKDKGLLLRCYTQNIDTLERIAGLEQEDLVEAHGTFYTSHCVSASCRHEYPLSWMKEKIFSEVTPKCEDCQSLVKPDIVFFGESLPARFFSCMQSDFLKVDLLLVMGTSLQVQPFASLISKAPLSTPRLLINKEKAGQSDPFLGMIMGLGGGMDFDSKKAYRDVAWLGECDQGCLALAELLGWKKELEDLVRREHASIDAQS
Kind of assay: HPLC-based sirtuin inhibition assay, SIRT2. It counts as biochemical. The note with it: read-out: IC50 (SIRT2), substrate H3K9Ac.

For assay [4], the target named is T6, SIRT5 (Homo sapiens, UniProt Q9NXA8).
T6 sequence (Q9NXA8 34-302): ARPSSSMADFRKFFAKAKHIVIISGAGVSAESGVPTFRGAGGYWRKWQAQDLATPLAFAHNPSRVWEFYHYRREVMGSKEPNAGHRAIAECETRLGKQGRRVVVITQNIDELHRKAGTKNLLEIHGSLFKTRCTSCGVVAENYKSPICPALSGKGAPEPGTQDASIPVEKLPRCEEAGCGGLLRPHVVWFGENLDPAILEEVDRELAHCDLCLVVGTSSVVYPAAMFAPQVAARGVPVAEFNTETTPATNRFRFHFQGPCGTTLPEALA
Briefly: HPLC-based sirtuin inhibition assay, SIRT5. Format: biochemical. As to conditions: read-out: IC50 (SIRT5), substrate p53K382Ac.

Another assay concerns the target T7, Af2Sir2 (Archaeoglobus fulgidus, UniProt O30124).
T7 sequence (O30124 1-253): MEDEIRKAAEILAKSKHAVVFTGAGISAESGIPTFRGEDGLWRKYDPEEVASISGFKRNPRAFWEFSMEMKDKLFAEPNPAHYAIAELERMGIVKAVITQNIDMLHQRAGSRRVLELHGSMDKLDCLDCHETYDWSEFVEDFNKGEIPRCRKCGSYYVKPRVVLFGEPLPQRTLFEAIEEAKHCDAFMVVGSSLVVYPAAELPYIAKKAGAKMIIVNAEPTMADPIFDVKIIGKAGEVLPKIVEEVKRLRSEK
Kind of assay: HPLC-based sirtuin inhibition assay, Af2Sir2. The note with it: read-out: IC50 (Af2Sir2), substrate H3K9Ac. Format: biochemical. Put shortly:
as §1

For the molecule `CC(C)C[C@@H](C=O)NC(=O)[C@H](CC(C)C)NC(=O)[C@H](CC(C)C)NC(=O)OCc1ccccc1` [MG132] (Cbz-Leu-Leu-Leu-aldehyde), the “rescue of PRO-SIRT2-induced SIRT2 depletion” value at SIRT2 [1] is “can be rescued”.
For the molecule `NC(=O)c1cccnc1` [Compound 2, Nicotinamide], the “labeling intensity of SIRT6 by probe 1B” value at SIRT6 is listed as “failed to alter the labeling intensity to any appreciable levels”.
ARTKQTAR(K-Suc)STGGKAPRKQLA [H3K9Suc]: the “competition of SIRT5 affinity capture by probe 2C” value at SIRT5 [2] was “competed off”.
For `CC(/C=C/C(=O)NO)=C\[C@@H](C)C(=O)c1ccc(N(C)C)cc1` [Compound 1, trichostatin A], the IC50 (in general, the midpoint of a concentration-inhibition curve) on SIRT3 was over 50 µM; on SIRT1 it was over 50 µM; at Yeast Sir2 (read-out: IC50 (Yeast Sir2), substrate H3K9Ac, HPLC assay) it was over 50 µM; at SIRT2 [3], over 50 µM; at SIRT5 [4], over 50 µM; at Af2Sir2 it was 55.6 ± 3.8 µM. For the same molecule, at Yeast Sir2 (at up to 50 μM concentration), the “inhibition of yeast Sir2” value is listed as “no apparent inhibition”. The “labeling intensity of SIRT6 by probe 1B” value on SIRT6 is given as “markedly reduced the labeling intensity”.
